Data from ChEMBL document CHEMBL1137984, “Structure-activity relationship of heterobase-modified 2'-C-methyl ribonucleosides as inhibitors of hepatitis C virus RNA replication” (J Med Chem, 2004).

Experiments:
[1] = Cmax value in rats; format: ADME, organism-based; settings: rat, in vivo
How it was run: (§1)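 Male CRL rats; single intravenous dose of 1.0 mg/kg (N = 2) and oral dose at […] (N = 3). Plasma sampled and analysed by a method described earlier; clearance, half-life, Cmax, Tmax and %F derived from plasma levels.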

[2] = Clearance in rats when administered at a dose of 1 mg/kg i.v. and […] p.o.; format: ADME, organism-based; design: dose 1 mg/kg; settings: rat, in vivo, iv; how it was run: as §1
[3] = Cytotoxicity against HB-1 cells in an MTS-based assay; format: functional; settings: HB1
[4] = Half-life in rats; format: ADME; settings: rat, in vivo; how it was run: as §1
[5] = Oral bioavailability in rat; format: ADME, organism-based; settings: in vivo; how it was run: as §1
[6] = test system: Nucleic Acid; assay: Inhibition of HCV RNA replication in a subgenomic bicistronic replicon assay in HB-1 cells; format: functional, cell-based, Hepacivirus hominis; settings: Hepatitis C virus, HB1
How it was run: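 Subgenomic bicistronic HCV replicon in HB-1 cells; viral RNA quantified by in situ RNase protection assay after 24 h of nucleoside treatment. EC50 averaged over at least two independent potency determinations. Nucleosides purified by preparative RP-HPLC, purity generally >98%.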

[7] = Tmax value in rats; format: ADME; settings: rat, in vivo; how it was run: as §1
[8] = test system: Hepatitis C virus; assay: Compound was tested for the inhibition of HCV NS5B-mediated RNA synthesis; format: functional, Hepacivirus hominis
How it was run: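 Enzymatic activity of HCV NS5B Δ21 measured with nucleoside 5'-triphosphates as inhibitors, by an earlier protocol. Triphosphates purified by anion exchange, desalted by RP-HPLC, >90% pure, identity confirmed by MS. IC50 averaged over at least three separate determinations.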

| Structure (SMILES) | CC50 [3] [µM] | EC50 [6] [µM] | other results |
| --- | --- | --- | --- |
| C[C@@]1(O)[C@H](O)[C@@H](CO)O[C@H]1n1cc(F)c2c(N)ncnc21 | > 100 | 0.07 | Cmax [1]: 600 nM; Clearance [2]: 44 mL/min/kg; half-life [4]: 306 min; bioavailability [5]: 51%; Tmax [7]: 30 min |
| C[C@@]1(O)[C@H](O)[C@@H](CO)O[C@H]1n1cc(Cl)c2c(O)nc(N)nc21 | > 100 | > 100 |  |
| C[C@@]1(O)[C@H](O)[C@@H](CO)O[C@H]1n1ccc2c(N)nccc21 | > 100 | > 100 |  |
| C[C@@]1(O)[C@H](O)[C@@H](CO)O[C@H]1n1ccc2c(N)nc(N)nc21 | > 100 | 100 |  |
| C[C@@]1(O)[C@H](O)[C@@H](CO)O[C@H]1n1cc(Cl)c2c(N)ncnc21 | ~50 | 0.13 |  |
| C[C@@]1(O)[C@H](O)[C@@H](CO)O[C@H]1n1cc(Br)c2c(N)ncnc21 | 40 | 0.24 |  |
| C[C@@]1(O)[C@H](O)[C@@H](CO)O[C@H]1n1ccc2c(O)nc(N)nc21 | > 100 | > 100 |  |
| C[C@@]1(O)[C@H](O)[C@@H](CO)O[C@H]1n1cc(C(=O)O)c2c(N)ncnc21 | > 100 | 70 |  |
| C[C@]1(O)C(n2cc(C#N)c3c(N)ncnc32)O[C@H](CO)[C@H]1O (stereo partly drawn) | ~50 | 3.1 |  |
| C[C@]1(O)C(n2cc(C(N)=O)c3c(N)ncnc32)O[C@H](CO)[C@H]1O (stereo partly drawn) | ~33 | 0.08 |  |
| C[C@@]1(O)[C@H](O)[C@@H](CO)O[C@H]1n1ncc2c(N)ncnc21 | > 100 | > 100 |  |
| Cc1cn([C@@H]2O[C@H](CO)[C@@H](O)[C@@]2(C)O)c2ncnc(N)c12 | > 100 | 34 |  |
| C[C@@]1(O)[C@H](O)[C@@H](CO)O[C@H]1n1ccc2c(N)nc(F)nc21 | > 100 | 100 |  |
| C[C@@]1(O)[C@H](O)[C@@H](CO)O[C@H]1n1cnc2c(N)ncnc21 | > 100 | 0.26 | Clearance [2]: > 200 mL/min/kg; half-life [4]: 18 min; bioavailability [5]: 0%; IC50 [8]: 1.9 µM |
| C[C@@]1(O)[C@H](O)[C@@H](CO)O[C@H]1n1cnc2c(=O)[nH]c(N)nc21 [2'-B-METHYL-GUANOSINE] | > 100 | 3.5 | bioavailability [5]: 85%; IC50 [8]: 0.13 µM |
| C[C@@]1(O)[C@H](O)[C@@H](CO)O[C@H]1n1ccc2c(N)ncnc21 [BETA-2'-C-METHYL-7-DEAZA-ADENOSINE] | > 100 | 0.25 |  |
